Data from ChEMBL document CHEMBL3414494 (Eur J Med Chem, 2015).
Active and inactive are the calls of the source. The rule behind the calls is not given here.

Tests used:
A549 = test: Cytotoxicity against human A549 cells assessed as growth inhibition after 72 hrs by MTT assay; assay type: functional, cell-based; conditions: A549, 72 h
How it was run: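 A549 human lung adenocarcinoma cells were seeded at 2000–3000 cells/well and held 24 h at 37 °C in 5% CO2. They were then exposed to a range of compound concentrations for 72 h at 37 °C. MTT (5 mg/mL stock) was added for 3 h, the medium was removed, formazan was dissolved in DMSO, and absorbance was read at 550 nm.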

[1] = Cytotoxicity against human Hep3B cells assessed as growth inhibition after 72 hrs by MTT assay; assay type: functional, cell-based, Hep 3B2
How it was run: (§1)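 Cells were seeded at 2000–3000 per well and pre-incubated 24 h at 37 °C, 5% CO2. A concentration range of compound was then added for 72 h. MTT (5 mg/mL) was added for 3 h, the medium removed, and formazan dissolved in DMSO. Absorbance was read at 550 nm as the viable-cell measure.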

HepG2 = test: Cytotoxicity against human HepG2 cells assessed as growth inhibition after 72 hrs by MTT assay; assay type: functional, cell-based; conditions: HepG2, 72 h; how it was run: as §1
Histone deacetylase 1 = Histone deacetylase 1 (Homo sapiens, UniProt Q13547); test: Inhibition of recombinant human HDAC1 expressed in baculovirus infected insect High5 cells using Ac-Lys-Tyr-Lys (epsilon-acetyl)-AMC as substrate after 24 hrs by fluorescence assay
Chain of Histone deacetylase 1 (Q13547 whole entry): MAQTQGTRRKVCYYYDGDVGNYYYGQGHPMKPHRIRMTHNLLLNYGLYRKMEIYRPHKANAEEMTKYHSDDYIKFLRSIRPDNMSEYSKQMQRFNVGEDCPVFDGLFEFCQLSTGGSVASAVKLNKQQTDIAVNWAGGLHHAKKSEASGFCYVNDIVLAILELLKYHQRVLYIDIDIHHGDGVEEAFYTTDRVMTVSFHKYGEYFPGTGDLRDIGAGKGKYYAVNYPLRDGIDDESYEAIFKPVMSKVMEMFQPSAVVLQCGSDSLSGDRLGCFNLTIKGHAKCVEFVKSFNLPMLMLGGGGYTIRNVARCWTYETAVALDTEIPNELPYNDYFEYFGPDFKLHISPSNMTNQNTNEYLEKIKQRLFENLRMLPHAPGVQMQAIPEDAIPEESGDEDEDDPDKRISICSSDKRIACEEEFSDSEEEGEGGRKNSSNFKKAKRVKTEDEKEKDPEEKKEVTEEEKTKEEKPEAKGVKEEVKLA

[2] = Cytotoxicity against human SNU16 cells assessed as growth inhibition after 72 hrs by MTT assay; assay type: functional, cell-based; conditions: SNU-16, 72 h; how it was run: as §1
[3] = Cytotoxicity against human SNU5 cells assessed as growth inhibition after 72 hrs by MTT assay; assay type: functional, cell-based; conditions: SNU-5, 72 h; how it was run: as §1
Histone deacetylase 2 = Histone deacetylase 2 (Homo sapiens, UniProt Q92769); test: Inhibition of recombinant human HDAC2 expressed in baculovirus infected insect High5 cells using Ac-Lys-Tyr-Lys (epsilon-acetyl)-AMC as substrate after 24 hrs by fluorescence assay
Chain of Histone deacetylase 2 (Q92769 whole entry): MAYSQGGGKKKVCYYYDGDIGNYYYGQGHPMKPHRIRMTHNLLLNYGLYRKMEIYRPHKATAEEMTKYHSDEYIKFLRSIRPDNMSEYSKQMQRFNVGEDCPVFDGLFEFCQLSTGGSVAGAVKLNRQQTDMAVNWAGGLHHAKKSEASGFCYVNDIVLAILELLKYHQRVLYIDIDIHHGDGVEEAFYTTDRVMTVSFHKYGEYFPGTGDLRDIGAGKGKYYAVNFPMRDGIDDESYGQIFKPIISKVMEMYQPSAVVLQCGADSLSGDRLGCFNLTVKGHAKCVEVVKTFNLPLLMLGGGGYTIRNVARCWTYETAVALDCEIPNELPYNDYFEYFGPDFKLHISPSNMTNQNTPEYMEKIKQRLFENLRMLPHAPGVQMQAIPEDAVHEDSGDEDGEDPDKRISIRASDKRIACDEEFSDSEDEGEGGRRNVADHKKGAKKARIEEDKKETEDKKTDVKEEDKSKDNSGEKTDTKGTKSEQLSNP

[4] = Cytotoxicity against human PANC1 cells assessed as growth inhibition after 72 hrs by MTT assay; assay type: functional, cell-based; conditions: PANC-1, 72 h; how it was run: as §1
[5] = Cytotoxicity against human MHCC97H cells assessed as growth inhibition after 72 hrs by MTT assay; assay type: functional, cell-based; how it was run: as §1
SJSA-1 = test: Cytotoxicity against human SJSA1 cells assessed as growth inhibition after 72 hrs by MTT assay; assay type: functional, cell-based; conditions: SJSA-1, 72 h; how it was run: as §1
[6] = Cell cycle arrest in human HCT116 cells assessed as accumulation at G2/M phase at 10 to 20 nM after 24 hrs by flow cytometric analysis; assay type: functional, cell-based; conditions: HCT-116
Histone deacetylase 3 = Histone deacetylase 3 (Homo sapiens, UniProt O15379); test: Inhibition of recombinant human HDAC3 expressed in baculovirus infected insect High5 cells using Ac-Lys-Tyr-Lys (epsilon-acetyl)-AMC as substrate after 3 hrs by fluorescence assay
Chain of Histone deacetylase 3 (O15379 whole entry): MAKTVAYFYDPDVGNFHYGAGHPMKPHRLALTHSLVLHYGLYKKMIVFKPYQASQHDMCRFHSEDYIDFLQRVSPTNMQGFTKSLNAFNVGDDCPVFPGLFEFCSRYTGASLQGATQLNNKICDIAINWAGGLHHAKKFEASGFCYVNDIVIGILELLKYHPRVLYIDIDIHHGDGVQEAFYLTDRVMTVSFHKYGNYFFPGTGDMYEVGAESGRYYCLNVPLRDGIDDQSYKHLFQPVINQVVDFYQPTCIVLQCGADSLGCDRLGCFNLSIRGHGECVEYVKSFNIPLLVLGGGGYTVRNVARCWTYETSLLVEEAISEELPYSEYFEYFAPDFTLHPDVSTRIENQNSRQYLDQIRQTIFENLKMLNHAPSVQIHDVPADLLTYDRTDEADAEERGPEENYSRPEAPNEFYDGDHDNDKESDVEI

[7] = Cytotoxicity against human MKN45 cells assessed as growth inhibition after 72 hrs by MTT assay; assay type: functional, cell-based; conditions: MKN-45, 72 h; how it was run: as §1
SW-620 = test: Cytotoxicity against human SW620 cells assessed as growth inhibition after 72 hrs by MTT assay; assay type: functional, cell-based; conditions: SW-620, 72 h; how it was run: as §1
[8] = Cytotoxicity against human HCT116 cells assessed as growth inhibition after 72 hrs by MTT assay; assay type: functional, cell-based; conditions: HCT-116, 72 h; how it was run: as §1
Tubulin (Homo sapiens) = Tubulin (Homo sapiens) (UniProt P68371+Q9H4B7+P0DPH7+P68366+Q13509+Q71U36+P04350+Q3ZCM7+P07437+P68363+Q9BQE3+Q6PEY2+Q13885+Q9BVA1+Q9BUF5); test: Inhibition of tubulin (unknown origin) polymerization at 10 uM; assay type: protein-complex assay

For `COc1cc2c(c(OC)c1OC)-c1ccc(OC)c(=O)cc1[C@@H](NC(C)=O)CC2` [COLCHICINE], the IC50 (A549) was 105 nM, the IC50 [1] was 14 nM and the IC50 (HepG2) was 27 nM. For the same compound, the IC50 (Histone deacetylase 1) was over 50100 nM, the IC50 [2] was 5 nM and the IC50 [3] was 34 nM. The IC50 (Histone deacetylase 2) was over 50100 nM, the IC50 [4] was 21 nM and the IC50 [5] was 110 nM. For the same compound, the IC50 (SJSA-1) was 8 nM, the Activity [6] was “Active” and the IC50 (Histone deacetylase 3) was over 50100 nM. The IC50 [7] was 2 nM, the IC50 (SW-620) was 5 nM and the IC50 [8] was 40 nM.

For `COc1cc2c(c(OC)c1OC)-c1ccc(OC)c(=O)cc1[C@@H](NCc1cccc(C(=O)Nc3cc(-c4cccs4)ccc3N)c1)CC2`, the IC50 (A549) was 393 nM, the IC50 (Histone deacetylase 1) was 25500 nM and the IC50 (Histone deacetylase 2) was 5410 nM. It also gave an IC50 (Histone deacetylase 3) of 19700 nM.

In the case of `COc1cc2c(c(OC)c1OC)-c1ccc(OC)c(=O)cc1[C@@H](NC(=O)c1cccc(C(=O)Nc3ccccc3N)c1)CC2`, the IC50 (A549) is reported as 3430 nM, the IC50 (Histone deacetylase 1) is reported as 9620 nM and the IC50 (Histone deacetylase 2) is reported as 4910 nM. It also gave an IC50 (Histone deacetylase 3) of 10800 nM.

Work on `COc1cc2c(c(OC)c1OC)-c1ccc(OC)c(=O)cc1[C@@H](NCc1cccc(C(=O)Nc3ccccc3N)c1)CC2` yielded an IC50 (A549) of 354 nM, an IC50 (Histone deacetylase 1) of over 34400 nM and an IC50 (Histone deacetylase 2) of over 34400 nM. The inhibition (Tubulin (Homo sapiens)) was “Active” and the IC50 (Histone deacetylase 3) was over 34400 nM.

With `Nc1ccccc1NC(=O)c1ccc(CNc2nccc(-c3cccnc3)n2)cc1` [MOCETINOSTAT] the IC50 (A549) was 2080 nM, the IC50 [1] was 823 nM and the IC50 (HepG2) was 876 nM. It also gave an IC50 [2] of 142 nM, an IC50 [3] of 1010 nM and an IC50 [4] of 26800 nM. It also gave an IC50 [5] of 4560 nM, an IC50 (SJSA-1) of 3620 nM and an IC50 [7] of 610 nM. The IC50 (SW-620) was 419 nM and the IC50 [8] was 396 nM.

`COc1cc2c(c(OC)c1OC)-c1ccc(OC)c(=O)cc1[C@@H](NCc1ccc(C(=O)Nc3ccccc3N)cc1)CC2` gave an IC50 (A549) of 106 nM, an IC50 [1] of 5 nM and an IC50 (HepG2) of 14 nM. The IC50 (Histone deacetylase 1) was 12500 nM, the IC50 [2] was 2 nM and the IC50 [3] was 14 nM. For the same compound, the IC50 (Histone deacetylase 2) was 6730 nM, the IC50 [4] was 5 nM and the IC50 [5] was 43 nM. The IC50 (SJSA-1) was 9 nM, the inhibition (Tubulin (Homo sapiens)) was “Active” and the Activity [6] was “Active”. For the same compound, the IC50 (Histone deacetylase 3) was 11200 nM, the IC50 [7] was 2 nM and the IC50 (SW-620) was 2 nM. For the same compound, the IC50 [8] was 5 nM.

Compound `COc1cc2c(c(OC)c1OC)-c1ccc(OC)c(=O)cc1[C@@H](NCc1ccc(C(=O)Nc3cc(-c4cccs4)ccc3N)cc1)CC2` has an IC50 (A549) of 1040 nM, an IC50 (Histone deacetylase 1) of 3320 nM and an IC50 (Histone deacetylase 2) of 270 nM. For the same compound, the IC50 (Histone deacetylase 3) was 1470 nM.

For `COc1cc2c(c(OC)c1OC)-c1ccc(OC)c(=O)cc1[C@@H](NC(=O)c1ccc(C(=O)Nc3cc(-c4cccs4)ccc3N)cc1)CC2`, the IC50 (A549) was 740 nM, the IC50 (Histone deacetylase 1) was 2240 nM and the IC50 (Histone deacetylase 2) was 380 nM. For the same compound, the IC50 (Histone deacetylase 3) was 1970 nM.

Compound `COc1cc2c(c(OC)c1OC)-c1ccc(OC)c(=O)cc1[C@@H](NC(=O)c1ccc(C(=O)Nc3ccccc3N)cc1)CC2` has an IC50 (A549) of 1620 nM, an IC50 (Histone deacetylase 1) of 15900 nM and an IC50 (Histone deacetylase 2) of 10400 nM. For the same compound, the IC50 (Histone deacetylase 3) was 12100 nM.

Compound `COc1cc2c(c(OC)c1OC)-c1ccc(OC)c(=O)cc1[C@@H](NC(=O)c1cccc(C(=O)Nc3cc(-c4cccs4)ccc3N)c1)CC2` has an IC50 (A549) of 2790 nM, an IC50 [1] of 10 nM and an IC50 (HepG2) of 20 nM. For the same compound, the IC50 (Histone deacetylase 1) was 1500 nM, the IC50 [2] was 5 nM and the IC50 [3] was 119 nM. For the same compound, the IC50 (Histone deacetylase 2) was 190 nM, the IC50 [4] was 19 nM and the IC50 [5] was 339 nM. For the same compound, the IC50 (SJSA-1) was 27 nM, the inhibition (Tubulin (Homo sapiens)) was “Active” and the Activity [6] was “Active”. For the same compound, the IC50 (Histone deacetylase 3) was 1490 nM, the IC50 [7] was 2 nM and the IC50 (SW-620) was 4 nM. For the same compound, the IC50 [8] was 39 nM.
